# IDE inh: human IDE inhibitors in live cells, primary screen, fluorescence polarization, HEK cells, FAbetaB substrate. Insulin-degrading enzyme (Homo sapiens), P14735. FAbetaB cleavage. inhibition, % at 5.59 µM. 0.41% of 320,000 active. AID 434962, 2010;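 active = percent inhibition above the average of all tested compounds plus 3 SD, set per screening campaign, cut at about 16% in these data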;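 note: IDE supplied by intact live HEK cells; FP after avidin binding of uncleaved biotin substrate so inhibition keeps polarization high; 0% = DMSO wells and 100% = 60 µM reference IDE inhibitor Ii1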
# IDE cell activ: human IDE activators in live cells, primary screen, fluorescence polarization, HEK cells, FAbeta-B substrate | Insulin-degrading enzyme (Homo sapiens), P14735 | FAbeta-B cleavage; 0% vehicle, 100% cell-free pure enzyme wells | activation, % at 5.96 µM | 0.073% of 340,000 active;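 active = activation above the mean of all tested compounds plus 3 SD, set per screening campaign, cut at about 17% in these data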
# Rpn11 inh: Rpn11 (PSMD14) deubiquitinase inhibitors, primary screen, biochemical, fluorescence polarization, uHTS; 0.59% of 360,000 active; human 26S proteasome, Ub4-pepOG fluorescence polarization; 20S core pre-blocked with epoxomicin; 26S proteasome non-ATPase regulatory subunit 14 (Homo sapiens), O00487; calls only at 20 µM;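 active = inhibition at 20 µM, scaled to each plate's controls, above about 33%, limit read from the data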
# HNF4A DNA FP: change in binding of human HNF4A to DNA, primary screen, biochemical, fluorescence polarization, FITC-DNA | activity change, % at 10 µM | Hepatocyte nuclear factor 4-alpha (Homo sapiens), P41235 | 1 h | 0.3% of 360,000 active; in the data active = activity change above about 30%, passing the limit was not always enough
# Target sequence (P41235 whole entry, looked up): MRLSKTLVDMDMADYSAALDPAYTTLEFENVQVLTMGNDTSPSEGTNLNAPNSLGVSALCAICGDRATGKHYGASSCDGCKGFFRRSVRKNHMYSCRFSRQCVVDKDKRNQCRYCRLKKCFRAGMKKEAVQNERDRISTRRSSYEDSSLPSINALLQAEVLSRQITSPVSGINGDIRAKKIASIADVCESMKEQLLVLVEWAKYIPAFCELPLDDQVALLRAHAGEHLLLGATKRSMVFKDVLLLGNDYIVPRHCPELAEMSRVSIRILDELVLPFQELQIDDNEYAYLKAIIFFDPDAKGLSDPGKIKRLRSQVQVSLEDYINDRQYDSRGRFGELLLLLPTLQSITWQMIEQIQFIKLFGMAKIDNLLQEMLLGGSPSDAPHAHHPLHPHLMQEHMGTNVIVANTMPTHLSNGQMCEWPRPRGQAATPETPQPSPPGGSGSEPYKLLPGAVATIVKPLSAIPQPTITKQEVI
# CSN deneddyl inh: inhibitors of CSN-mediated cullin deneddylation, primary screen, biochemical, fluorescence polarization, uHTS. COP9 signalosome complex subunit 5 (Homo sapiens), Q92905. Purified CSN, SCF-Nedd8-OG deneddylation. inhibition, % at 12.5 µM. 0.38% of 360,000 active. AID 651999, 2013;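 active = pattern-corrected inhibition above about 35%, with an unprinted fluorescence ratio check between 0.5 and 1.5, limit read from the data, passing the limit was not always enough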;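 note: 0% = enzyme with substrate and 100% = substrate without enzyme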
#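 Assay system: Purified human Csn5 enzyme expressed in HEK293T cells | Amount: Enzyme 0.24 nM | Measured by: Fluorescence polarization readout | Medium: Tris/NaCl/DTT buffer, pH 7.5 | Compound dosing: One concentration, 12.5 µM, 0.25% DMSO | Times: 90 min incubation of compound, enzyme and substrate at room temperature | Control set: no-enzyme wells high, enzyme-with-substrate wells low | Read-out: % inhibition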
# TPT1 inhibitor: Candida albicans TPT1 enzyme inhibitors, primary screen, biochemical, fluorescence polarization; tRNA 2'-phosphotransferase TPT1 (Candida albicans SC5314); recombinant caTPT1, FP RNA substrate dephosphorylation; inhibition, % at 5 µM; 0.81% of 300,000 active;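 active = inhibition above the mean of all tested compounds plus 3 SD, set per screening campaign, cut at about 24% in these data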;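 note: plate controls were DMSO alone for no effect and ferristatin control at 100 nM for full effect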
# TPT1 inh confirm: Candida albicans TPT1 inhibitors, confirmation, biochemical, fluorescence polarization, triplicate; shares compounds with TPT1 inhibitor; recombinant caTPT1, RNase T1 coupled; inhibition, % at 5 µM; 74% of 2,400 active;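 active = inhibition above the primary screen limit, the mean inhibition of all tested compounds plus 3 SD, cut at about 25% in these data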
# RNase T1 counter: RNase T1 inhibitors, counter-screen for TPT1 inhibitor project, biochemical, fluorescence polarization; RNase T1 cleavage, 1536-well; inhibition, % at 5 µM; shares compounds with TPT1 inhibitor; 83% of 2,400 active; AID 2153, 2009;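 active = inhibition above the solvent-only control well mean plus 3 SD, limit set per screening run, cut at about 23% in these data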;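 note: plate controls were DMSO wells with enzyme for no effect and wells without RNase T1 for full effect; inhibitors block cleavage so intact labeled substrate keeps polarization high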
# Target sequence (P00651 whole entry, looked up): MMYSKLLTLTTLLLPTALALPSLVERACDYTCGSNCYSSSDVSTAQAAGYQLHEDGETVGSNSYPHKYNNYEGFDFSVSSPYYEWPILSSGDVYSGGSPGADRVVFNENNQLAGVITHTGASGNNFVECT
# Rpn11 inh conf: Rpn11 (PSMD14) deubiquitinase inhibitors, confirmation, biochemical, fluorescence polarization, single concentration; purified human 26S proteasome, Ub4-pepOG fluorescence polarization; proteasome pretreated with epoxomicin; inhibition, % at 20 µM; AID 602318, 2012; 29% of 1,900 active; shares compounds with Rpn11 inh
# MMP-2 inh: MMP-2 enzyme inhibition, confirmation, counter-screen for RPN11 inhibitor project, biochemical, fluorescence, single concentration; shares compounds with Rpn11 inh; recombinant MMP-2, FRET peptide cleavage fluorescence; inhibition, % at 20 µM; 4% of 1,900 active;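 note: human MMP-2 activated beforehand with APMA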
# Thrombin FP: bovine thrombin protease inhibition, confirmation, counter-screen for Rpn11 inhibitor project, biochemical, fluorescence polarization, single concentration; shares compounds with Rpn11 inh; bovine thrombin cleavage of Ub4-pepOG; inhibition, % at 20 µM; 13% of 1,900 active; AID 602333, 2012;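 active = mean inhibition at least 40% at 20 µM, or signal 3 deviations below plate average, so some actives read negative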;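 note: plate controls were thrombin with DMSO for no effect and buffer wells lacking thrombin for full effect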
# * hit, by the source's call; i = inactive; x = not tested or not shown; + = active, no number. Compounds with a hit are over-represented: about 1.7% of the library has one in this group of screens. Cut-off read from the data, not from the text of the source, unless noted: active = inhibition above about 40%; inactive = the rest.
SMILES,IDE inh,IDE cell activ,Rpn11 inh,HNF4A DNA FP,CSN deneddyl inh,TPT1 inhibitor,TPT1 inh confirm,RNase T1 counter,Rpn11 inh conf,MMP-2 inh,Thrombin FP
CCCn1cc(SCC(=O)NC2CCCC2)c2ccccc21,7.1,-2.7,i,-3.8,-3.0,-1.4,x,x,x,x,x
Cc1ccnc2nc(C(=O)OCC(=O)c3ccc(NC(=O)CC(C)C)cc3)nn12,-8.4,3.9,i,3.5,0.9,x,x,x,x,x,x
Cc1ccc(NC(=O)C(C)SCc2nc3sc4c(c3c(=O)[nH]2)CCCC4)nc1 (configuration not stated),0.5,-1.2,+,13.5,7.5,26.0*,36.9*,44.7*,48.7*,-18.1,24.7
O=C(O)c1ccccc1N/N=C/C1=C(N2CCOCC2)C(=C\c2ccccc2)/CC1,4.6,6.4,+,26.9,23.2,24.6*,93.5*,102.2*,15.4,-33.7,-84.1
O=[N+]([O-])c1ccc(N2CCCCC2)s1,1.6,2.3,+,25.3,23.9,34.7*,34.3*,45.8*,43.8*,6.2,35.1
Cn1cc(CCC(=O)NC2CC(C)(C)Cc3c2cnn3-c2ccc(F)cc2)cn1 (configuration not stated),x,4.1,i,4.2,0.5,x,x,x,x,x,x
O=[N+]([O-])c1ccc(C2CCCC/C2=N/O)c([N+](=O)[O-])c1 (configuration not stated),-4.5,-0.7,i,2.4,-2.8,-1.1,x,x,x,x,x
Nc1nc(-c2ccco2)nn1C(=O)c1ccccc1Cl,x,3.8,i,2.1,3.3,x,x,x,x,x,x
COc1ccc(-c2nnc(Nc3nc4c(OC)cccc4s3)o2)c(OC)c1,12.8,-18.9,i,-11.0,4.4,-1.9,x,x,x,x,x
Cc1cc(C(=O)c2cccs2)c(N)s1,-4.7,-0.2,+,19.2,23.8,34.6*,39.7*,49.0*,49.8*,-26.1,39.2
Oc1ccc(Cl)cc1C=Nc1ccccc1Br,0.7,6.7,i,4.0,-13.3,-3.7,x,x,x,x,x
Cc1ccc(NC(=O)CO/N=C/c2ccc(N(C)C)cc2)cc1,9.7,-10.6,+,72.0*,50.1*,93.3*,106.2*,113.2*,107.6*,-44.4,95.6*
O=C(CCN1C(=O)c2ccc([N+](=O)[O-])cc2C1=O)Nc1cccc(O)c1,7.3,-0.9,i,1.5,-5.2,-0.1,x,x,x,x,x
COc1cccc(/C=N/n2c(SC)nnc2-c2ccccc2)c1OC,-2.7,0.8,i,-1.0,0.4,5.1,x,x,x,x,x
Cc1sc2nc(CSc3nc4ccccc4c(=O)n3CCCN3CCOCC3)[nH]c(=O)c2c1C,0.6,-5.1,+,34.2*,16.5,56.8*,66.8*,77.3*,89.2*,-32.9,38.4
Nc1c(C(=O)N/N=C/c2cccnc2)oc2nc(-c3ccccc3)cc(-c3ccco3)c12,5.1,x,+,23.1,-3.3,57.8*,100.4*,102.6*,-51.0,-80.7,+
O=C(CCCC(=O)NN=Cc1ccc(Cl)cc1Cl)NN=Cc1ccc(Cl)cc1Cl,x,5.0,i,-1.0,-3.1,x,x,x,x,x,x
COc1cc(/C=N/NC(=O)c2cncc(Br)c2)cc([N+](=O)[O-])c1O,6.9,3.1,+,10.6,9.9,44.4*,49.5*,63.6*,18.3,27.6,7.5
CC(=O)N1C[C@H]2CON(C)[C@H]2C[C@H]1c1ccccc1Br,x,0.4,i,-4.5,-1.0,x,x,x,x,x,x
CCN(CC)c1ccc2cc(C(N)=O)c(=O)oc2c1,-1.1,-1.6,+,35.4,11.5,39.9*,36.2*,45.4*,10.7,-43.2,5.4
CN1C(=O)CC(c2cn(Cc3ccccc3)c3ccccc23)C1=O (configuration not stated),1.5,4.7,+,17.9,2.4,26.3*,49.6*,60.8*,20.5,-28.0,23.2
CC(=O)N1CCc2cc(N=NC3=C(O)CC(C)(C)CC3=O)ccc21,1.1,-5.9,+,66.0*,29.2,26.8*,46.2*,56.9*,66.5*,-29.3,48.0*
CCOC(=O)CSC1=NC(=O)/C(=C\c2ccc(Cl)cc2)S1,8.4,-5.1,+,26.5,19.1,30.0*,52.3*,62.3*,74.3*,12.1,66.1*
O=C(Nc1cccc(Cl)c1)Nc1nnc(-c2ccncc2)s1,-3.0,2.8,i,-42.2,91.6,3.2,x,x,x,x,x
CN1CCN(C(=O)C2=C[C@H](c3csc4ccccc34)C[C@H](OCc3ccc(CO)cc3)O2)CC1,2.5,-0.7,i,4.5,5.4,4.8,x,x,x,x,x
O=S(=O)(NCc1ccccc1)c1ccc(Br)c2nsnc12,-1.5,-3.1,i,3.1,-1.6,-1.2,x,x,x,x,x
COc1ccc2[nH]c3c(NCCN4CCCCC4)ncnc3c2c1,6.6,1.1,i,-1.7,-0.9,1.9,x,x,x,x,x
CSc1ncccc1C(=O)NC1CCCc2c1cnn2-c1ccc(C)c(C)c1 (configuration not stated),4.6,2.9,i,-1.9,-1.1,-0.6,x,x,x,x,x

# Screening results deposited in PubChem BioAssay by several laboratories.
